{"source": "paper PMC4324418", "about": "(ACS Chemical Neuroscience, 2014)", "key": {"rat M4 receptor": {"molecular_target": "T1, rat M4 receptor (Rattus norvegicus, UniProt P08485)", "T1 sequence (P08485 1-478)": "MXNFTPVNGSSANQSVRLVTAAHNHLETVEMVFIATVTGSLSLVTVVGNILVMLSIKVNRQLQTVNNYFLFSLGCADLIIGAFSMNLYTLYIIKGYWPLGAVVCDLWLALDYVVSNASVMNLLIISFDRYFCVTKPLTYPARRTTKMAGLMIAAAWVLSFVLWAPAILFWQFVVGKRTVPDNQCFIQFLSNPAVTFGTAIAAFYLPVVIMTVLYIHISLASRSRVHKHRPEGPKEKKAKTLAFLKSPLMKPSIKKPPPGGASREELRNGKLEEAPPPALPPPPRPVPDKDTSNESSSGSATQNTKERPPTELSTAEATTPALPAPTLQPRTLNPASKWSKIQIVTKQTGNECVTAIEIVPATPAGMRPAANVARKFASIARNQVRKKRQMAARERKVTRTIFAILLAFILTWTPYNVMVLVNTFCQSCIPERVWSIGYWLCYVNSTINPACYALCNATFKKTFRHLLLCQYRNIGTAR", "assay_type": "cell-based"}, "wild-type mice [1]": {"test_system": "wild-type mice", "experiment": "Contextual fear conditioning, four-shock, MK-801-induced deficit", "assay_type": "in vivo, mouse", "conditions": "MK-801 0.1–0.3 mg/kg prior to the four-shock conditioning trial", "in_short": "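Subjects were wild-type and M4 KO mice, 8–11 weeks old, handled for 3 days and saline-injected 1 day before conditioning. Vehicle (10% Tween 80 in water, IP) or test compound (3–10 mg/kg IP) was given 30 min before saline or MK-801 (0.1–0.3 mg/kg IP). Mice entered the chamber 30 min later for a four-shock conditioning trial. Percent freezing was scored 24 h later, drug-free.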"}, "M4 KO mice [2]": {"test_system": "M4 KO mice", "experiment": "Touchscreen pairwise visual discrimination task, M4 KO mice", "assay_type": "in vivo, mouse", "conditions": "M4 KO", "in_short": "(§1)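 Mice aged 8–11 weeks were held at ~85% free-feeding weight, with water freely available. They were trained on touchscreen nosepoke discrimination (60 trials or 60 min) to ≥85% accuracy on 3 consecutive days. Next day: vehicle (10% Tween 80 IP) or test compound (3–30 mg/kg IP) 60 min pre-test, then saline or MK-801 (0.1–0.3 mg/kg IP) 30 min later. Mice were retested drug-free 24 h later. Analysis: ANOVA with Bonferroni tests.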"}, "wild-type mice [3]": {"test_system": "wild-type mice", "experiment": "MK-801-induced hyperlocomotion in wild-type mice", "assay_type": "in vivo, mouse", "conditions": "IP", "in_short": "(§2)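 Wild-type and M4 KO mice were habituated 90 min in a photobeam open field. They then received vehicle (10% Tween 80 IP), followed 30 min later by saline or MK-801 IP, and activity was recorded for 120 min. Distance traveled was binned per 5 min. Totals covered t = 120 to 240 min and were analyzed by ANOVA with Bonferroni post hoc tests.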"}, "M4 KO mice [4]": {"test_system": "M4 KO mice", "experiment": "MK-801-induced hyperlocomotion in M4 KO mice", "assay_type": "in vivo, mouse", "conditions": "IP, lowest significant dose", "in_short": "as §2"}, "wild-type mice [5]": {"test_system": "wild-type mice", "experiment": "Touchscreen pairwise visual discrimination task, wild-type mice", "assay_type": "in vivo, mouse", "in_short": "as §1"}, "wild-type mice [6]": {"test_system": "wild-type mice", "experiment": "Modified Irwin neurological test battery", "assay_type": "in vivo, mouse", "conditions": "1 mg/kg"}, "[7]": {"conditions": "potentiation of an EC20 concentration of ACh, CHO cells"}}, "note": "Structures can show the parent of a compound that is named as a salt. Marks after values point to notes of the source that are not given here.", "data": [{"smiles": "COc1nc2sc(C(=O)NC3CC3)c(N)c2c(C)c1Cl", "note": "[LY2033298]", "values": [{"measurement": "%AChmax", "setting": "rat M4 receptor; maximum response as % of the Emax of ACh", "result": 67, "unit": "%"}, {"measurement": "EC50", "setting": "rat M4 receptor; [7]", "result": 0.646, "unit": "µM"}, {"measurement": "pEC50", "setting": "rat M4 receptor; [7]", "result": "6.19 ± 0.03"}]}, {"smiles": "C[C@]12N[C@H](Cc3ccccc31)c1ccccc12", "note": "[MK-801, (5S,10R)-(+)-5-methyl-10,11-dihydro-5H-dibenzo[a,d]cyclohepten-5,10-imine maleate, reference compound]", "values": [{"measurement": "acquisition of contextual fear conditioning (percent freezing)", "setting": "wild-type mice [1]", "result": "dose-dependently impaired"}, {"measurement": "response accuracy on the test day", "setting": "M4 KO mice [2]; MK-801 alone (vehicle 91%)", "result": 73, "unit": "%"}, {"measurement": "correct reward collection latency", "setting": "M4 KO mice [2]; vehicle + MK-801 0.30 mg/kg IP", "result": "1.54 ± 0.15", "unit": "s"}, {"measurement": "correct touch latency", "setting": "M4 KO mice [2]; vehicle + MK-801 0.30 mg/kg IP", "result": "8.76 ± 2.19", "unit": "s"}, {"measurement": "time to complete 60 trials", "setting": "M4 KO mice [2]; vehicle + MK-801 0.30 mg/kg IP", "result": "1264 ± 280.5 ^f s"}, {"measurement": "dose with significant effect on locomotor activity", "setting": "wild-type mice [3]", "result": 3, "unit": "mg/kg"}, {"measurement": "dose with significant effect on locomotor activity", "setting": "M4 KO mice [4]", "result": 0.18, "unit": "mg/kg"}, {"measurement": "response accuracy on the test day", "setting": "wild-type mice [5]; 0.3 mg/kg MK-801 (vehicle group 92%)", "result": 63, "unit": "%"}, {"measurement": "correct reward collection latency", "setting": "wild-type mice [5]; vehicle + MK-801 0.10 mg/kg IP", "result": "1.32 ± 0.15", "unit": "s"}, {"measurement": "correct touch latency", "setting": "wild-type mice [5]; vehicle + MK-801 0.10 mg/kg IP", "result": "2.95 ± 0.57", "unit": "s"}, {"measurement": "time to complete 60 trials", "setting": "wild-type mice [5]; vehicle + MK-801 0.10 mg/kg IP", "result": "1004 ± 124.3", "unit": "s"}, {"measurement": "correct reward collection latency", "setting": "wild-type mice [5]; vehicle + MK-801 0.30 mg/kg IP", "result": "5.58 ± 2.58", "unit": "s"}, {"measurement": "correct touch latency", "setting": "wild-type mice [5]; vehicle + MK-801 0.30 mg/kg IP", "result": "8.65 ± 1.99", "unit": "s"}, {"measurement": "time to complete 60 trials", "setting": "wild-type mice [5]; vehicle + MK-801 0.30 mg/kg IP", "result": "1118 ± 139.2", "unit": "s"}]}, {"smiles": "O=C1CCCN1CC#CCN1CCCC1", "note": "[oxotremorine, oxotremorine sesquifumarate, reference compound]", "values": [{"measurement": "autonomic function and somatomotor deficits", "setting": "wild-type mice [6]", "result": "induced time-dependent changes in autonomic function"}]}]}
